Laboratory results as given in ChEMBL document CHEMBL4359864, “The synthesis and in vitro biological evaluation of novel fluorinated tetrahydrobenzo[j]phenanthridine-7,12-diones against Mycobacterium tuberculosis” (Eur J Med Chem, 2019).
Values after ≈ are worked out from the molar mass of the structure shown.

How the values were obtained:
[1] = Cytotoxicity against mouse J774A.1 cells assessed as reduction in cell viability incubated for 24 hrs by neutral red uptake assay; assay type: cell-based, J774.A1
Method in brief: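 J774A.1 cells in DMEM + 10% iFCS, 37°C, 5% CO2, seeded at 40.000 cells/well and left overnight. Twofold dilutions from 128 µM final; 24 h exposure. Neutral red uptake for 3 h, dye extracted with 1:1 ethanol/acetic acid, OD read at 530 nm (reference 620 nm). CC50 = 50% reduction in uptake; mean of triplicates.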

Enterococcus faecium = test: Antibacterial activity against Enterococcus faecium ATCC 19434 incubated for 24 hrs by resazurin dye based fluorimetric assay; assay type: functional, organism-based; details: ATCC 19434, 24 h
Method in brief: (§1)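 Resazurin microtiter assay: compounds from 10 mM DMSO stock, twofold serial dilutions from 64 µM final in growth medium, in triplicate. Inoculum from frozen glycerol stocks. Exposure 24 h, or 7 days for Mtb H37Ra (7H9 + 0.5% glycerol + 10% OADC). Then 0.01% resazurin was added and plates were incubated at 37°C until pink. Fluorescence read at ex 550/em 590 nm; mean of triplicates.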

CYP450 [2] = biological target: T1, CYP450 (Homo sapiens, UniProt P04798+P05177+P05181+P08684+P10632+P10635+P11509+P11712+P13584+P20813+P20815+P20853+P24462+P24903+P33260+P33261+P51589+P78329+P98187+Q02928+Q08477+Q16678+Q16696+Q5TCH4+Q6VVX0+Q7Z449+Q8TAV3+Q96SQ9+Q9HB55); test: Microsomal stability in human liver microsomes assessed as CYP450-mediated metabolism by measuring compound remaining at 5 uM and measured for 60 mins in presence of NADPH by UPLC-MS/MS analysis (reference value: 100%); assay type: ADME; details: read-out: Stability
Method in brief: (§2)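 Compound at 5 µM with 0.5 mg/mL liver microsomes in PBS. Phase I was started with 1 mM NADPH; phase II used 2 mM UDPGA. Diclofenac served as reference. Samples taken at 0, 15, 30 and 60 min were quenched in ice-cold acetonitrile, centrifuged at 4°C and analysed by LC-MS. Mean of at least two replicates ± SD.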

UGT [3] = biological target: T2, UGT (Homo sapiens, UniProt O60656+O75310+O75795+P06133+P0DTE4+P0DTE5+P16662+P19224+P22309+P22310+P35503+P35504+P36537+P54855+Q6UWM9+Q9BY64+Q9HAW7+Q9HAW8+Q9HAW9); test: Microsomal stability in human liver microsomes assessed as UGT-mediated metabolism by measuring compound remaining at 5 uM and measured for 30 mins in presence of UDPGA by UPLC-MS/MS analysis (reference value: 100%); assay type: ADME; details: read-out: Stability; method in brief: as §2
UGT [4] = biological target: T2, UGT; test: Microsomal stability in human liver microsomes assessed as UGT-mediated metabolism by measuring compound remaining at 5 uM and measured for 60 mins in presence of UDPGA by UPLC-MS/MS analysis (reference value: 100%); assay type: ADME; details: read-out: Stability; method in brief: as §2
CYP450 [5] = biological target: T1, CYP450; test: Microsomal stability in human liver microsomes assessed as CYP450-mediated metabolism by measuring compound remaining at 5 uM and measured for 15 mins in presence of NADPH by UPLC-MS/MS analysis (reference value: 100%); assay type: ADME; details: read-out: Stability; method in brief: as §2
CYP450 [6] = biological target: T1, CYP450; test: Microsomal stability in human liver microsomes assessed as CYP450-mediated metabolism by measuring compound remaining at 5 uM and measured for 30 mins in presence of NADPH by UPLC-MS/MS analysis (reference value: 100%); assay type: ADME; details: read-out: Stability; method in brief: as §2
UGT [7] = biological target: T2, UGT; test: Microsomal stability in human liver microsomes assessed as UGT-mediated metabolism by measuring compound remaining at 5 uM and measured for 15 mins in presence of UDPGA by UPLC-MS/MS analysis (reference value: 100%); assay type: ADME; details: read-out: Stability; method in brief: as §2
Pseudomonas aeruginosa = test: Antibacterial activity against Pseudomonas aeruginosa ATCC 9027 incubated for 24 hrs by resazurin dye based fluorimetric assay; assay type: functional, organism-based; details: ATCC 9027, 24 h; method in brief: as §1
[8] = system: Mycobacterium tuberculosis; test: Antimycobacterial activity against Mycobacterium tuberculosis H37Ra lux incubated for 7 days by luminometric assay; assay type: functional, organism-based; details: 168 h
Method in brief: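 Twofold serial dilutions in 7H9/OADC/glycerol, in triplicate, inoculated with a suspension of 10.000 RLU per mL. After 7 days, n-decanal (1% v/v in ethanol) was added and luminescence read. IC50 and MIC (90% growth reduction) were derived from the mean of triplicates.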

UGT [9] = test: Microsomal stability in mouse liver microsomes assessed as UGT-mediated metabolism by measuring compound remaining at 5 uM and measured for 15 mins in presence of UDPGA by UPLC-MS/MS analysis (reference value: 100%); assay type: ADME; details: read-out: Stability; method in brief: as §2
[10] = Antimycobacterial activity against Mycobacterium avium subsp. avium ATCC 25291 by resazurin dye based fluorimetric assay; assay type: functional
Method in brief: (§3)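 Resazurin microtiter method as for the bacterial panel. Mycobacteria grown in 7H9 with 10% OADC and 0.5% glycerol; for BCG, 0.05% Tween 80 replaced the glycerol. Cultures were sonicated and needle-passed to single cells. Incubation at 37°C, or 32°C for M. marinum. Fluorescence read at ex 550/em 590 nm; mean of triplicates.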

CYP450 [11] = test: Microsomal stability in mouse liver microsomes assessed as CYP450-mediated metabolism by measuring compound remaining at 5 uM and measured for 60 mins in presence of NADPH by UPLC-MS/MS analysis (reference value: 100%); assay type: ADME; details: read-out: Stability; method in brief: as §2
Streptococcus pneumoniae = test: Antibacterial activity against Streptococcus pneumoniae ATCC BAA-334 incubated for 24 hrs by resazurin dye based fluorimetric assay; assay type: functional, organism-based; details: ATCC BAA-334, 24 h; method in brief: as §1
Mycobacterium marinum = test: Antimycobacterial activity against Mycobacterium marinum NCTC 2275 by resazurin dye based fluorimetric assay; assay type: functional, organism-based; method in brief: as §3
CYP450 [12] = test: Microsomal stability in mouse liver microsomes assessed as CYP450-mediated metabolism by measuring compound remaining at 5 uM and measured for 30 mins in presence of NADPH by UPLC-MS/MS analysis (reference value: 100%); assay type: ADME; details: read-out: Stability; method in brief: as §2
Escherichia coli = test: Antibacterial activity against Escherichia coli ATCC 8739 incubated for 24 hrs by resazurin dye based fluorimetric assay; assay type: functional, organism-based; details: ATCC 8739, ATCC 8739, 24 h; method in brief: as §1
CYP450 [13] = test: Microsomal stability in mouse liver microsomes assessed as CYP450-mediated metabolism by measuring compound remaining at 5 uM and measured for 15 mins in presence of NADPH by UPLC-MS/MS analysis (reference value: 100%); assay type: ADME; details: read-out: Stability; method in brief: as §2
UGT [14] = test: Microsomal stability in mouse liver microsomes assessed as UGT-mediated metabolism by measuring compound remaining at 5 uM and measured for 30 mins in presence of UDPGA by UPLC-MS/MS analysis (reference value: 100%); assay type: ADME; details: read-out: Stability; method in brief: as §2
Staphylococcus aureus = test: Antibacterial activity against Staphylococcus aureus ATCC 6538 incubated for 24 hrs by resazurin dye based fluorimetric assay; assay type: functional, organism-based; details: ATCC 6538, 24 h; method in brief: as §1
UGT [15] = test: Microsomal stability in mouse liver microsomes assessed as UGT-mediated metabolism by measuring compound remaining at 5 uM and measured for 60 mins in presence of UDPGA by UPLC-MS/MS analysis (reference value: 100%); assay type: ADME; details: read-out: Stability; method in brief: as §2
[16] = system: Mycobacterium tuberculosis; test: Antibacterial activity against Mycobacterium tuberculosis H37Ra ATCC 25177 incubated for 7 days by resazurin dye based fluorimetric assay; assay type: functional, organism-based; details: H37Ra ATCC 25177, 168 h; method in brief: as §1
Klebsiella pneumoniae = test: Antibacterial activity against Klebsiella pneumoniae ATCC 13883 incubated for 24 hrs by resazurin dye based fluorimetric assay; assay type: functional, organism-based; details: ATCC 13883, 24 h; method in brief: as §1

SMILES | CC50 at 24 h [1] | IC50 (Enterococcus faecium) | remaining at 1 h, 5 µM (CYP450 [2]) | remaining at 0.5 h, 5 µM (UGT [3]) | remaining at 1 h, 5 µM (UGT [4]) | remaining at 0.25 h, 5 µM (CYP450 [5]) | remaining at 0.5 h, 5 µM (CYP450 [6]) | remaining at 0.25 h, 5 µM (UGT [7]) | IC50 (Streptococcus pneumoniae) | IC50 (Staphylococcus aureus) | IC50 (Klebsiella pneumoniae) | further results
CC/C(=C(\c1ccccc1)c1ccc(OCCN(C)C)cc1)c1ccccc1 [TAMOXIFEN] | 11.1 µM | – | – | – | – | – | – | – | – | – | – | –
CN[C@H](CC(C)C)C(=O)N[C@H]1C(=O)N[C@@H](CC(N)=O)C(=O)N[C@H]2C(=O)N[C@H]3C(=O)N[C@H](C(=O)N[C@H](C(=O)O)c4cc(O)cc(O)c4-c4cc3ccc4O)[C@H](O)c3ccc(c(Cl)c3)Oc3cc2cc(c3O[C@@H]2O[C@H](CO)[C@@H](O)[C@H](O)[C@H]2O[C@H]2C[C@](C)(N)[C@H](O)[C@H](C)O2)Oc2ccc(cc2Cl)[C@H]1O [VANCOMYCIN] | – | > 0.5 µM | – | – | – | – | – | – | – | – | – | –
O=C(O)Cc1ccccc1Nc1c(Cl)cccc1Cl [DICLOFENAC] | – | – | 5% | 16% | 13% | 45% | 23% | 22% | – | – | – | –
O=C1C2=C(C(=O)c3c1cnc1ccc(F)cc31)C1CCC2C1 (stereo not given) | > 128 µM | > 64 µM | 100% | 79% | 64% | 100% | 100% | 92% | 32 to 64 µM | > 64 µM | > 64 µM | IC50 (Pseudomonas aeruginosa): > 64 µM; IC50 [8]: 6.93 µM; MIC90 [8]: 57.3 µM (≈ 16.8 µg/mL); remaining at 0.25 h, 5 µM (UGT [9]): 96%; IC50 [10]: 0.24 µM; remaining at 1 h, 5 µM (CYP450 [11]): 100%; IC50 (Mycobacterium marinum): 5.04 µM; remaining at 0.5 h, 5 µM (CYP450 [12]): 100%; IC50 (Escherichia coli): > 64 µM; remaining at 0.25 h, 5 µM (CYP450 [13]): 100%; remaining at 0.5 h, 5 µM (UGT [14]): 92%; remaining at 1 h, 5 µM (UGT [15]): 72%; IC50 [16]: 4 to 8 µM
C[C@H]1c2cccc(O)c2C(=O)C2=C(O)[C@]3(O)C(=O)C(C(N)=O)=C(O)[C@@H](N(C)C)[C@@H]3[C@@H](O)[C@@H]21 [DOXYCYCLINE] | – | – | – | – | – | – | – | – | > 0.25 µM | < 0.25 µM | – | –
O=C(O)c1cn(C2CC2)c2cc(N3CCNCC3)c(F)cc2c1=O [CIPROFLOXACIN] | – | – | – | – | – | – | – | – | – | – | < 0.25 µM | –
